This is an account of results in ChEMBL document CHEMBL1926645, “Synthesis and biological evaluation of (4H-1,2,4-triazol-4-yl)isoquinoline derivatives as selective glycine transporter 1 inhibitors” (Bioorg Med Chem, 2012).

Usually IC50 stands for the concentration that inhibits the measured activity by half. A high value points to weaker potency. What is called inhibition is the percentage by which the read-out fell short of the control. Low values mean a weak effect, high ones a strong effect. Usually solubility stands for the dissolved amount per volume that the medium holds. A higher solubility goes with a readily soluble substance. By inhibition in vivo is commonly meant the percentage by which the read-out fell short of the control.

Series [1] deals with T1, Sodium- and chloride-dependent glycine transporter 1 (Rattus norvegicus, UniProt P28572).
T1 sequence (P28572 whole entry): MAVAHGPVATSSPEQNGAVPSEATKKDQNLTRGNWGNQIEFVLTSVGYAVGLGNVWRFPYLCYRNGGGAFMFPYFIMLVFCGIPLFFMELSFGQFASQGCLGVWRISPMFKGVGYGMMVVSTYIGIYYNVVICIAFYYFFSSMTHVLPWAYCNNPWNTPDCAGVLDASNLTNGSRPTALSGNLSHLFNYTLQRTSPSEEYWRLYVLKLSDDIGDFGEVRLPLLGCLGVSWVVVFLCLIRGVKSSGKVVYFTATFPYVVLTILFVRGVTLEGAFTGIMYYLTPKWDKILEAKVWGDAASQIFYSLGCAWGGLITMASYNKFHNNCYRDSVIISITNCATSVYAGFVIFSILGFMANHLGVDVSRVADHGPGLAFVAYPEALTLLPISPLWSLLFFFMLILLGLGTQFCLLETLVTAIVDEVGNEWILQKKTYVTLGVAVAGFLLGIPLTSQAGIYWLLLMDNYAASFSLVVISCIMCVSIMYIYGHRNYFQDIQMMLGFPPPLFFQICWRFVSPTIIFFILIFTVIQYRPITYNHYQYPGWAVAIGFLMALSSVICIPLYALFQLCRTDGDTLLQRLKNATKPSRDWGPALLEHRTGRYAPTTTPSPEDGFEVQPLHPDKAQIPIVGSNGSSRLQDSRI
The series can be described thus: Displacement of [3H]glycine from rat GlyT1 expressed in rat C6 cells after 30 mins by scintillation counting. It counts as cell-based. The method in brief:
(§1)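 Rat GlyT1-expressing C6 cells grown in D-MEM/10% FCS, 37 °C, 5% CO2, plated 2 days ahead. Cells washed, then preincubated 30 min with compound in HEPES buffer pH 7.4 (NaCl, KCl, MgCl2, CaCl2, glucose, L-alanine). Uptake started with [3H]glycine, 10 min at 37 °C. Nonspecific uptake defined with 3 mmol/L sarcosine. Cells washed with ice-cold PBS, lysed in 0.1 mol/L NaOH, scintillation counted; mean ± SEM of three independent experiments.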

The target in series [2] is T2, Sodium- and chloride-dependent glycine transporter 1 (Rattus norvegicus) (UniProt P28572).
T2 sequence (whole entry): T1 sequence (P28572 whole entry)
The series can be described thus: Displacement of [3H]glycine from rat GlyT1 expressed in rat C6 cells at 10 uM after 30 mins by scintillation counting. It counts as cell-based. The method in brief: as §1
(Displacement assays read how much labelled ligand stays bound in the presence of the test substance.)

The species named for another series is Rattus norvegicus. The series can be described thus: Selectivity ratio of IC50 for rat GlyT2 to IC50 for rat GlyT1.
The nature of series [3]: Aqueous solubility of the compound at pH 6.8. It counts as physicochemical. The procedure, abridged: (§2)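 Compound suspension held at 25 °C for 20 h; precipitate removed by filtration and dissolved concentration in filtrate measured by HPLC.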
The target of series [4] is T3, Sodium- and chloride-dependent glycine transporter 2 (Rattus norvegicus, UniProt P58295).
T3 sequence (P58295 whole entry): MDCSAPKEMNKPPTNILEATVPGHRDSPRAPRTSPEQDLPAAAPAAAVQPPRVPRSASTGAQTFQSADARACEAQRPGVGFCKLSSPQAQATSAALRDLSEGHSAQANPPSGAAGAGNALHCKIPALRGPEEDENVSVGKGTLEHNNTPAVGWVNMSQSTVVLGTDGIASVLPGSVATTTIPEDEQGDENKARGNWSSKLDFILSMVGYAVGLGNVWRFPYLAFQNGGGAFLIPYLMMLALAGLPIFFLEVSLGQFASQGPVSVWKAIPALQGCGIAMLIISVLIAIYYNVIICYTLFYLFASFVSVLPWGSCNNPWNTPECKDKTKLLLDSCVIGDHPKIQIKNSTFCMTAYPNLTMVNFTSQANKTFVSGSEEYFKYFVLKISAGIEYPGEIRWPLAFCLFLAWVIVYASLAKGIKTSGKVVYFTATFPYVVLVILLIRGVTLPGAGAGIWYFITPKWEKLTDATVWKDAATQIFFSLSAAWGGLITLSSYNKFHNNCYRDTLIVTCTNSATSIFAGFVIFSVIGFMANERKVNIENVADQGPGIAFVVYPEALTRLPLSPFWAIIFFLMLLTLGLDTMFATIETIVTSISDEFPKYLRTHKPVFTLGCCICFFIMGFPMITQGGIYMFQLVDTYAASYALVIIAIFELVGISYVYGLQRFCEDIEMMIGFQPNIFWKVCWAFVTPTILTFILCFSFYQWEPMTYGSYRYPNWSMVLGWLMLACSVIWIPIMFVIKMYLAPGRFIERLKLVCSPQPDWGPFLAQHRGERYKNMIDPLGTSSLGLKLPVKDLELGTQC
Kind of series: Displacement of [3H]glycine from Wistar rat brain GlyT2 after 10 mins by scintillation counting. The procedure, abridged:
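Primary brainstem cells from Wistar rat fetuses (E17) were papain-dispersed, plated on poly-L-lysine, and cultured 14–21 days. The assay buffer, pH 7.4, contained 3 mmol/L sarcosine; wells were preincubated 10 min at 37 °C. Compound was added with ~0.3 µM [3H]glycine for 10 min at 37 °C, followed by four ice-cold washes, NaOH lysis and scintillation counting. Specific uptake was defined with 3 mmol/L glycine; mean ± SEM of three independent experiments.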

The nature of series [5]: Aqueous solubility of the compound at pH 1.2. It counts as physicochemical. The method in brief: as §2
A further series has as its system Mus musculus. Kind of series: Antipsychotic activity in ICR mouse assessed as inhibition of (+)-HA966-induced hyperlocomotion at 10 mg/kg, ip administered 20 mins prior (+)-HA966] challenge measured every 90 mins. Particulars: route intraperitoneal. It counts as functional. The method in brief:
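Mice, 16 per group, pretreated with reserpine 10 mg/kg ip 19 h and α-methyl-para-tyrosine methyl ester 250 mg/kg ip 30 min before bilateral intracerebroventricular (+)-HA966 80 µg/mouse; ACSF+vehicle controls. Locomotor activity integrated over 90 min immediately after (+)-HA966. Percent inhibition = 100 × [(HA966+vehicle − ACSF+vehicle) − (HA966+compound − ACSF+vehicle)] / (HA966+vehicle − ACSF+vehicle).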

Molecules are shown by their SMILES. In brackets after ≈: the same amount, converted by molar mass.

As to `CCc1nnc(-c2ccc(-c3ccccc3)cc2)n1-c1cccc2c(=O)[nH]ccc12`, the concentration for half-maximal inhibition (IC50) in series [1] is more than 10 µM. In addition, the inhibition in series [2] came to 16%.

`CCc1nnc(-c2ccc(-c3ccccc3)cc2)n1-c1cccc2ccn(C)c12` came in with an IC50 in series [1] of 3 µM.

With `CCc1nnc(-c2ccc(-c3ccccc3)cc2)n1-c1cccc2ccncc12`, the figures for the IC50 in series [1] and in series [4] were 0.8 µM and 4.2 µM, respectively. For the same compound, the Ratio IC50 in the series filed under Rattus norvegicus was determined as 5.3. The figures for the solubility in series [3] and in series [5] were 11 µM (≈ 4.14 µg/mL) and more than 100 µM, respectively.

Regarding `CCc1nnc(-c2ccc(-c3ccccc3)cc2)n1-c1cccc2c[n+]([O-])ccc12`, the IC50 in series [1] is more than 10 µM. For the same compound, the inhibition in series [2] is 28%.

In series [1], `CCc1nnc(-c2ccc(-c3ccccc3)cc2)n1-c1cccc2[nH]ncc12` came in with an IC50 of 2.8 µM.

As to `CCc1nnc(-c2ccc(-c3ccccc3)cc2)n1-c1ccnc2ccccc12`, the half-inhibitory concentration (IC50) in series [1] came to 1.7 µM.

As to `CCc1nnc(-c2ccc(-c3ccccc3)cc2)n1-c1cccc2cccnc12`, the IC50 in series [1] was determined as 0.3 µM; in series [4] it was 0.38 µM. Also, in the series listed under Rattus norvegicus, the Ratio IC50 was 1.3. Further, the solubility in series [3] is 23 µM (≈ 8.66 µg/mL); in series [5], more than 100 µM.

Compound `CCc1nnc(-c2ccc(-c3ccccc3)cc2)n1-c1cccc2cc[nH]c12` registered a 50% inhibitory concentration (IC50) in series [1] of 22 µM.

On to `CCc1nnc(-c2ccc(-c3ccccc3)cc2)n1-c1cccc2ncccc12`, for which the 50% inhibitory concentration (IC50) was found to be 0.82 µM in series [1] and 2.7 µM in series [4]. The Ratio IC50 in the series filed under Rattus norvegicus was determined as 3.3. The solubility in series [3] was 9 µM (≈ 3.39 µg/mL); in series [5], more than 100 µM.

As to `CCc1nnc(-c2ccc(-c3ccccc3)cc2)n1-c1cccc2cnccc12`, the solubility is 5 µM (≈ 1.88 µg/mL) in series [3] and more than 100 µM in series [5].

Regarding `CCc1nnc(-c2ccc(-c3ccccc3)cc2)n1-c1cccc2c1CCNC2`, the IC50 in series [1] is more than 10 µM. The compound further had an inhibition in series [2] of 25%.

Consider `CCc1nnc(-c2ccc(-c3ccccc3)cc2)n1C(C)c1ccncc1` (stereo unspecified), for which the IC50 in series [1] was more than 10 µM. In series [2], this compound displayed an inhibition of 36%.

`CCc1nnc(-c2ccc(-c3ccccc3)cc2)n1-c1cccc2nc[nH]c12` came in with an IC50 in series [1] of 7.5 µM.

Regarding `CCc1nnc(-c2ccc(-c3ccccc3)cc2)n1-c1nccc2ccccc12`, the IC50 in series [1] was determined as 1.4 µM.

Turning to `CCc1nnc(-c2ccc(-c3ccccc3)cc2)n1Cc1ccncc1`, the IC50 in series [1] was more than 10 µM. In addition, in series [2], the inhibition turned out to be 15%.

Regarding `CCc1nnc(-c2ccc(-c3ccccc3)cc2)n1-c1ccccc1F`, the Ratio IC50 in the series listed under Rattus norvegicus turned out to be 1. In addition, the solubility in series [3] is less than 1 µM; in series [5] it was 96 µM (≈ 33 µg/mL).

With `CCc1nnc(-c2ccc(-c3ccccc3)cc2)n1-c1cccc2cn[nH]c12`, in series [1], the IC50 came out at 5.6 µM.

`CCc1nnc(-c2ccc(-c3ccccc3)cc2)n1-c1cncc2ccccc12`: the IC50 in series [1] was 3.7 µM.

As for `CC(C)c1nnc(-c2ccc(-c3ccccc3)cc2)n1-c1ccccc1F`, the solubility in series [3] is less than 1 µM; in series [5] it was 5 µM (≈ 1.79 µg/mL). In the series on Mus musculus, the inhibition in vivo at 10 mg/kg worked out at 70%.
